These results are taken from ChEMBL document CHEMBL1649530, “Pharmacokinetics and pharmacodynamics of a novel triazole, isavuconazole: mathematical modeling, importance of tissue concentrations, and impact of immune status on antifungal effect” (Antimicrob Agents Chemother, 2009).

Each structure is given as a SMILES string. In brackets after ≈: the same amount, converted by molar mass. Activity calls are given as the source filed them. No cut-off for these calls is given here.

Data set [1] in a line: Ratio of AUC to MIC in mouse infected with Candida albicans FA/6862 at 0.82 mg/kg, sc QID. The format is functional. As to conditions: route subcutaneous.
Data set [2] deals with Candida albicans. In words: Antifungal activity against Candida albicans FA/6862 assessed as postantifungal effect at =< 1 time MIC by CLSI M27-A2 method. The data set is classed as functional, organism-based. In a few lines: (§1)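 Log-phase organism washed in PBS, resuspended at 1 × 10^6 CFU/ml in warmed RPMI 1640 + 2% glucose, pre-incubated 30 min at 37°C. Drug added at 1/10× to 100× MIC for 3 h, then washed twice and regrown in drug-free RPMI. Quantitative subcultures hourly to 8 h, then 14 and 24 h. PAFE = delay in reaching +1 log10 CFU/ml versus drug-free controls.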

Data set [3] is described as follows: Ratio of AUC to MIC in mouse infected with Candida albicans FA/6862 at 3.37 mg/kg, sc QID. As to conditions: route subcutaneous.
Data set [4] can be described thus: Ratio of AUC to MIC in mouse infected with Candida albicans FA/6862 at 8.12 mg/kg, sc administered as single dose. The format is functional. The following applies: route subcutaneous.
Data set [5] in a line: Ratio of AUC to MIC in mouse infected with Candida albicans FA/6862 at 2.03 mg/kg, sc QID. As to conditions: route subcutaneous. The data set is classed as functional.
The nature of data set [6]: Terminal half life in mouse at 1.6 to 13 mg/kg, sc. As to conditions: in vivo, read-out: beta t1/2 (converted). The format is ADME, organism-based. The arrangement: dose 1.6-13 mg/kg, route subcutaneous. In a few lines:
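Infected, cyclophosphamide-neutropenic mice given single sc doses. Plasma collected by cardiac puncture at 0.5–24 h, three mice per time point. Plasma stabilized with citric acid and assayed by LC-MS/MS. Half-life derived from a population PK model co-fitting plasma, kidney and fungal burden data.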

Data set [7] is described as follows: Ratio of AUC to MIC in mouse infected with Candida albicans FA/6862 at 1.34 mg/kg, sc QID. The format is functional. The following applies: route subcutaneous.
Data set [8] deals with Candida albicans. In words: Antifungal activity against Candida albicans FA/6862 by CLSI M27-A2 method. The data set is classed as functional. In a few lines:
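Broth microdilution per CLSI M27-A2. Run in duplicate on three separate occasions; modal MIC used.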

Data set [9] in a line: Ratio of AUC to MIC in mouse infected with Candida albicans FA/6862 at 2.67 mg/kg, sc BID. The following applies: route subcutaneous. The data set is classed as functional.
The nature of data set [10]: Ratio of AUC to MIC in mouse infected with Candida albicans FA/6862 at 13.48 mg/kg, sc administered as single dose. The data set is classed as functional. The following applies: route subcutaneous.
Data set [11] relates to Candida albicans. In words: Antifungal activity against Candida albicans FA/6862 infected in mouse assessed as fungal load per gram of kidney at 1.6 to 28 mg/kg, sc measured after 29 hrs postinfection. The following applies: dose mg/kg 1.6-28; route subcutaneous.
A short description of data set [12]: Ratio of AUC to MIC in mouse infected with Candida albicans FA/6862 at 5.35 mg/kg, sc administered as single dose. The format is functional. As to conditions: route subcutaneous.
Data set [13] can be described thus: Ratio of AUC to MIC in mouse infected with Candida albicans FA/6862 at 6.74 mg/kg, sc BID. The format is functional. The following applies: route subcutaneous.
The nature of data set [14]: Ratio of AUC to MIC in mouse infected with Candida albicans FA/6862 at 1.63 mg/kg, sc BID. As to conditions: route subcutaneous. The data set is classed as functional.
A short description of data set [15]: Ratio of AUC to MIC in mouse infected with Candida albicans FA/6862 at 3.27 mg/kg, sc administered as single dose. The format is functional. As to conditions: route subcutaneous.
For data set [16], the system named is Candida albicans. In words: Antifungal activity against Candida albicans FA/6862 assessed as postantifungal effect at 2 times MIC by CLSI M27-A2 method. The format is functional. The procedure, abridged:
as §1

Data set [17] concerns Candida albicans. In words: Antifungal activity against Candida albicans FA/6862 assessed as postantifungal effect at 5 to 100 times MIC by CLSI M27-A2 method. The format is functional. In a few lines:
as §1

Data set [18] can be described thus: Ratio of AUC to MIC in mouse infected with Candida albicans FA/6862 at 4.06 mg/kg, sc BID. The data set is classed as functional. The following applies: route subcutaneous.

As to `C[C@@H](c1nc(-c2ccc(C#N)cc2)cs1)[C@](O)(Cn1cncn1)c1cc(F)ccc1F` [ISAVUCONAZOLE], the RatioAUC/MIC in [1] is recorded as 372.25; in [3], 1544.75; in data set [4] it was 969.5; in data set [5] it was 930.5; in data set [7], 614.25; in data set [9], 633.75. Besides, the RatioAUC/MIC in data set [10] was determined as 1599.75; in data set [12] it was 630; in data set [13] it was 1584.5; in [14] it was 384.25; in [15], 387.75; in data set [18] it was 960.25. Besides, the result in data set [2] was inactive. For the same compound, the half-life in data set [6] was 3.41 h. Besides, the MIC in data set [8] worked out at 4 ng/mL (≈ 9.14 nM). Moreover, the log10cfu in data set [11] is on record as 5.5. Moreover, the results for the Time in data set [16] and in [17] were 2 h and 5 h, respectively.
